Bioassay records deposited in PubChem BioAssay by several laboratories.
Furin inhibitor – inhibitors of human furin; inhibition, % at 20 µM or 30 µM; purified furin, fluorogenic substrate cleavage; 0.061% of 220,000 active; in the data active = inhibition above about 25%
Target sequence (P09958 108-714 limits assumed): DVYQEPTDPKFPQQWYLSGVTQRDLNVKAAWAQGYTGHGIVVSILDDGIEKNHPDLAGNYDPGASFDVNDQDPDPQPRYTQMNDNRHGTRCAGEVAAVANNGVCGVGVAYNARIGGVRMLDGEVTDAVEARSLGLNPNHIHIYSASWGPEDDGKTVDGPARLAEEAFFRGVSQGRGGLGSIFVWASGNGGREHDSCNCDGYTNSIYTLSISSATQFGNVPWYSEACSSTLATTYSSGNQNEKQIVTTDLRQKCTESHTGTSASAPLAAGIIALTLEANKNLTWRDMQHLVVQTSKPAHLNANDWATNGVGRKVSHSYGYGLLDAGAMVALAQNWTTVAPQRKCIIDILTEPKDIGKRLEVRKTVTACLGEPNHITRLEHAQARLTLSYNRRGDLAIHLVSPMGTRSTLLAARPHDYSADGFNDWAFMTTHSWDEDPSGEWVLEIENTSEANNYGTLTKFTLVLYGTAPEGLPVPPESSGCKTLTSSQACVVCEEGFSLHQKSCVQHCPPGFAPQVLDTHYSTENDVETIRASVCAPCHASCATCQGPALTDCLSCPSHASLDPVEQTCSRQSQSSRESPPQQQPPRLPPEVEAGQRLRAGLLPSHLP
FXIa inh – inhibitors of human coagulation factor XIa | P03951 | purified FXIa, Boc-Glu-Ala-Arg-AMC fluorogenic substrate | inhibition, % at 5 µM | 0.14% of 220,000 active | AID 798;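 active = inhibition of at least 40%; inactive = inhibition below 40%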;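 also: fluorescence of freed AMC excited at 355 nm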
Thrombin inh – blocks human thrombin protease activity; P00734; alpha-thrombin, Boc-VPR-AMC fluorogenic substrate cleavage; inhibition, % at 5 µM; 0.26% of 220,000 active; AID 1046;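 active = inhibition at or above 40%; inactive = inhibition below 40%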
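Test system: human alpha-thrombin protein / Dosing: one concentration per compound, 5 µM, with 0.2% DMSO / Medium: pH 7.5 Tris-saline with Tween 20 / Benchmarks: no-compound enzyme wells and no-enzyme blanks / Read-out basis: percent inhibition of thrombin substrate cleavage / Timing: reaction at room temperature / Measured by: fluorescence, ex 355 nm, em 460 nm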
hK5 inh – kallikrein 5 (human) inhibition; Q9Y337; recombinant hK5, fluorogenic AMC substrate cleavage; inhibition, % at 5 µM; 0.59% of 210,000 active; AID 873;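 active = inhibition of 40% or more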
m-calpain inh – calpain II (pig) inhibition; inhibition, % at 16 µM; 0.37% of 220,000 active; purified calpain II, fluorogenic peptide substrate, 30 min;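 active = inhibition above about 50%, limit read from the data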
FXIIa inh 1536 – blocks human coagulation factor XIIa protease activity. P00748. purified FXIIa, Boc-QGR-AMC fluorogenic substrate, 2 h. inhibition, % at 5 µM. 0.3% of 220,000 active; in the data active = inhibition above about 40%
Of the large screens only hits and unclear results are named; the others gave an inactive call. The list is not random: actives were taken first. Their share in the collection is about 1.4%.

COc1ccc(CNC(=O)c2ccc(C(C)(C)C)cc2)cc1	none
COc1ccccc1C(=O)Nc1ccc(C(=O)c2ccccc2)cc1	m-calpain inh 66.8
CCc1cccc(CC)c1N(COC)C(=O)Cn1c(CO)nc2ccccc21	FXIIa inh 1536 43
O=C(CS)Nc1ccc2ccccc2c1	none
O=C1NC(=S)S/C1=C\c1cc2ccccc2nc1N1CCCCC1	m-calpain inh 56
O=c1c2ccccc2nc(SCc2cn3ccsc3n2)n1-c1ccccc1F	m-calpain inh 51.6
CSCCC(NC(=O)c1cccc(C)c1)C(=O)OCC(=O)NC(=O)c1cccn1C (stereo not given)	Thrombin inh 48
CCCCCCn1ccc(=N)cc1	none
CCC(=O)O/N=C(\N)c1ccc(Oc2cc(C)c(Cl)c(C)c2)c([N+](=O)[O-])c1	none
COc1ccc(N(Cc2cc3cccc(C)c3[nH]c2=O)C(=O)C2CCCO2)cc1 (stereo not given)	hK5 inh 54
COc1cccc(CNC(=O)CNC(=S)N(Cc2ccccc2)Cc2ccccc2F)c1	m-calpain inh 54
O=C(NC1CCCC1)C(c1ccccn1)N(C(=O)c1csnn1)C1CCCCC1 (stereo not given)	none
O=C1NN(c2ccccc2)C(=O)/C1=C\c1ccc(-c2cc([N+](=O)[O-])ccc2O)o1	none
Cc1ccc(S(=O)(=O)N(C)c2ccc(C)c([N+](=O)[O-])c2)cc1	m-calpain inh 50.3
OCC1(CCc2ccccc2)CCN(Cc2ccccc2Cl)CC1	none (no result: hK5 inh)
Cc1ccc(C(=O)NCCNc2ccc(Cl)cc2[N+](=O)[O-])o1	FXIIa inh 1536 60
CCN(CC)c1ccc(NC(=O)C(C)C)cc1	none
O=[N+]([O-])c1ccc2c(c1)c1ccccc1n2CCO	FXIIa inh 1536 50.0
COCC(=O)n1nc(-c2ccccc2)nc1NCc1cccs1	Thrombin inh 85.7
CCOC(=O)C1=C(N)N(c2cc(S(=O)(=O)N3CCOCC3)ccc2Cl)C(=O)C1	none
CCC(=O)Nc1nnc(SCC(=O)Nc2ccc(F)cc2)s1	none
COc1ccc(S(=O)(=O)N(CCCN2CCCC2=O)Cc2cc3c(C)cc(C)cc3[nH]c2=O)cc1	hK5 inh 133.4
Fc1ccc(-c2csc3ncnc(Nc4ccc(N5CCOCC5)cc4)c23)cc1	hK5 inh 41.9
CC(=O)NC(CC(=O)OCC(=O)c1c(N)n(C)c(=O)n(C)c1=O)c1ccccc1 (stereo not given)	FXIIa inh 1536 40
O=C(NCc1ccccn1)C(=O)N/N=C/c1ccc2c(c1)OCO2	none
COc1cccc(CN(C)C(=O)CCc2nnc(-c3ccsc3)o2)c1	Thrombin inh 94.1
O=C(NCc1ccccc1)c1ccc(Cl)nc1	FXIa inh 45
Cc1ccc(NC(=O)CSCC(N)=O)cc1C	hK5 inh 41.9, FXIIa inh 1536 41.9
CCn1cc(C(=O)NCc2ccco2)c(=O)c2cc(S(=O)(=O)N3CCCCCC3)ccc21	Thrombin inh 41
CC(=O)Nc1ccc(C=C(C(C)=O)C(C)=O)cc1	none
CC(CCc1ccccc1)NC(=O)c1ccc(Cl)nc1 (stereo not given)	none
CCOC(=O)N1CCN(C(=O)C2CCCN(S(=O)(=O)c3cc(C)ccc3OC)C2)CC1 (stereo not given)	Thrombin inh 103.5, hK5 inh 40.3
CCOC(=O)C1=C(CNCCc2ccc(Cl)cc2)NC(=O)NC1c1cccc([N+](=O)[O-])c1 (stereo not given)	none
O=S(=O)(c1ccc(F)cc1)N(CCO)CC(O)Cn1c2ccccc2c2ccccc21 (stereo not given)	none
Cc1ccnc(NC(c2ccccn2)c2c(C)[nH]c3ccccc23)c1 (stereo not given)	none
CCOCCCNC(=O)C1CCC(CNS(=O)(=O)c2ccc(Cl)cc2)CC1 (stereo not given)	m-calpain inh 53.8
Cc1ccc(S(=O)(=O)N2CCN(CC(=O)N/N=C\c3cccnc3)CC2)cc1	hK5 inh 41
O=C(CC1CC2CCC1C2)OCC(=O)c1c[nH]c2ccccc12 (stereo not given)	m-calpain inh 79
CCOC(=O)C1CCCN(C(=O)c2ccc3c(c2)N(Cc2ccccc2)C(=O)c2ccccc2S3=O)C1 (stereo not given)	none
COc1cc(COCC(O)CN2CCOCC2)cc(OC)c1OC (stereo not given)	FXIIa inh 1536 45
O=C(CSc1c[nH]c2ccccc12)N1CCCc2ccccc21	none
CCOc1cc(C(=O)OCC(=O)Nc2ncc(Cl)c(C)c2Cl)ccc1OCC(=O)N1CCOCC1	none
COc1ccc(N2C(=O)N(Cc3ccc(C)cc3)c3ccccc3S2(=O)=O)cc1	m-calpain inh 50
Cc1ccc(NC(=O)CCNC(=O)c2ccco2)cc1	none
CC1=CCC2C(=O)N(C(C)c3ccccc3)C(=O)C2C1 (stereo not given)	FXIa inh 63.8
Oc1ccc(-c2nc3ccccc3s2)cc1	Thrombin inh 41.9
CCc1ccccc1NC(=O)C1CCN(C(=O)c2ccc([N+](=O)[O-])cc2)CC1	none
Cc1ccc(C(=O)Nc2c(C)n(C)n(-c3ccccc3)c2=O)cc1S(=O)(=O)N1CCOCC1	none (no result: FXIa inh, Thrombin inh, hK5 inh, m-calpain inh, FXIIa inh 1536)
COc1cc(OC)cc(-c2nc3ccccc3c(=O)o2)c1	none
Cc1ccc(-c2cccc(CN3CCN(C4CCN(C(C)C)CC4)C(CCO)C3)c2)o1 (stereo not given)	none (no result: hK5 inh)
CC(C)c1ccc(NC(=O)c2ccc(Br)o2)cc1	FXIIa inh 1536 50
Cc1ccc(C(=O)NC2CCCc3ccccc32)o1 (stereo not given)	Furin inhibitor 25.3
CCOC(=O)CSc1snnc1-c1ccccc1	FXIIa inh 1536 58
Cn1c(=O)c2c(ncn2CC(=O)N/N=C/c2c[nH]c3ccccc23)n(C)c1=O	none
Cc1ccc2c(c1)nnn2C1CCN(S(=O)(=O)c2ccc(C(=O)N3CC(C)CC(C)C3)cc2)CC1 (stereo not given)	m-calpain inh 51
CCOC(=O)Cc1csc(NC(=O)COc2cc(C)cc(C)c2)n1	none
COC(=O)CNC(=O)C(Cc1c[nH]c2ccccc12)NC(=O)OC(C)(C)C (stereo not given)	hK5 inh 44
FC(F)(F)c1cccc(N2CCN(C(=S)NC3CCCC3)CC2)c1	m-calpain inh 51.8
CC(C)c1cc(-c2cc(C(=O)NCc3ccccc3)on2)nc(NCC2CC2)n1	none
C=C1c2cc3c(cc2NC(=S)N1Cc1ccccc1)OCO3	none
CCCCCCCCCCCCCCCCn1cc[n+](CC(C)=O)c1	m-calpain inh 53.8
CCOC(=O)Nc1c(O)ccc2oc(C)c(-c3ccccc3)c12	hK5 inh 84.1
Nc1nc(-c2ccco2)nn1C(=O)c1cccnc1	Thrombin inh 64.3
Cc1c(Cl)cnc(NC(=O)COC(=O)c2ccc3c(c2)OCO3)c1Cl	hK5 inh 40.6
COc1cc(CN2CCCC(C(=O)c3ccccc3SC)C2)cc(OC)c1 (stereo not given)	none
O=C(Cn1c(-c2ccccn2)nc2ccccc21)N/N=C/c1ccccn1	none
Cc1cc(=O)oc2cc(OCCCN3C(=O)c4ccccc4C3=O)ccc12	none
